Assay results reported in ChEMBL document CHEMBL4130551, “1,2,4-Thiadiazolidin-3,5-diones as novel hydrogen sulfide donors” (Eur J Med Chem, 2018).
Calls of active or inactive are those of the source. The calls are words filed in the database; no cut-off is given here.

Key:
Thoracic aorta [1] = experiment: Vasorelaxant activity in CD-1 mouse thoracic aorta rings assessed as inhibition of L-phenylephrine-induced contraction at 100 uM relative to control; format: functional; details: CD-1, Thoracic aorta
Procedure, shortened: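 Isolated aortic rings precontracted with phenylephrine (1 µM). Cumulative donor concentrations (10 nM–300 µM) or DMSO vehicle. Emax is the maximal relaxation obtained.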

[2] = Drug metabolism in PBS buffer assessed as H2S release by measuring time required for 50% of maximum H2S release at steady state at 1 mM after 30 mins in presence of 4 mM L-cysteine by amperometric method; format: physicochemical; details: 0.5 h, 1000 µM
Procedure, shortened: (§1)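 Amperometric real-time H2S detection at room temperature in assay buffer (10x PBS diluted 1:10 in distilled water). Donor added from DMSO stock to a final 1 mM, 1% DMSO, with 4 mM L-cysteine added where the protocol required. Recorded for 30 min. Curves computer-fitted. TCM50 is the time to reach ½ Cmax. Mean ± SE of 5 experiments.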

Thoracic aorta [3] = experiment: Vasorelaxant activity in CD-1 mouse thoracic aorta rings assessed as inhibition of L-phenylephrine-induced contraction; format: functional, tissue-based; details: CD-1, Thoracic aorta
Procedure, shortened: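 Isolated aortic rings precontracted with phenylephrine (1 µM). Cumulative concentration–response curves of each donor (10 nM–300 µM) or DMSO vehicle. EC50 taken from the curves.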

[4] = Drug level in pH 7.4 PBS buffer treated with 2,4-Diphenyl-1,2,4-thiadiazoline-3,5-dione at 0.5 mmol after 5 to 60 mins in presence of glutathione by ESI-MS analysis; format: physicochemical
[5] = Drug level in pH 7.4 PBS buffer treated with 2,4-Diphenyl-1,2,4-thiadiazoline-3,5-dione at 0.5 mmol after 5 to 60 mins in presence of cysteine by HPLC-MS analysis; format: physicochemical
[6] = Drug metabolism in PBS buffer assessed as H2S release by measuring time required for 50% of maximum H2S release at steady state at 1 mM after 30 mins by amperometric method; format: physicochemical; details: 0.5 h, 1000 µM; procedure, shortened: as §1
[7] = Stability in pH 7.4 PBS buffer at 0.5 mmol after 5 mins in presence of cysteine by HPLC analysis; format: physicochemical; details: PBS buffer with cysteine, read-out: Stability
[8] = Drug metabolism in pH 7.4 PBS buffer at 0.5 mmol after 5 to 60 mins in presence of S-methyl cysteine by ESI-MS analysis; format: physicochemical
[9] = Drug metabolism in water at 0.5 mmol after 5 to 60 mins by ESI-MS analysis; format: physicochemical; details: buffer
[10] = Stability in pH 7.4 PBS buffer at 0.5 mmol after 30 mins in presence of cysteine by HPLC analysis; format: physicochemical; details: PBS buffer with cysteine, read-out: Stability
[11] = Drug metabolism in pH 7.4 PBS buffer assessed as phenyl(phenylcarbamoyl)carbamothioic S-acid formation at 0.5 mmol after 5 to 60 mins in presence of cysteine by HPLC-MS analysis; format: physicochemical
Thoracic aorta [12] = experiment: Vasorelaxant activity in CD-1 mouse endothelium denuded thoracic aorta rings assessed as inhibition of L-phenylephrine-induced contraction; format: functional, tissue-based

Time [2] | EC50 (Thoracic aorta [3]) | SMILES | Emax at 100 µM (Thoracic aorta [1]) | further results
13.84 min | 1.3 µM | Cc1ccc(-n2sc(=O)n(-c3ccccc3)c2=O)cc1 | 94.5% | 
13.93 min | 1.9 µM | COc1ccc(-n2sc(=O)n(C3CCCCC3)c2=O)cc1 | 97.7% | 
9.52 min | 3.9 µM | O=c1sn(-c2ccc(F)cc2)c(=O)n1-c1ccccc1 | 94.3% | 
 |  | N[C@@H](CCC(=O)N[C@@H](CSSC(=O)N(C(=O)Nc1ccccc1)c1ccccc1)C(=O)NCC(=O)O)C(=O)O |  | Drug metabolism [4]: Metabolite_Detected
 |  | NC(CSSC(=O)N(C(=O)Nc1ccccc1)c1ccccc1)C(=O)O (centres undefined) |  | Drug metabolism [5]: Metabolite_Detected
 |  | NC(CSSCC(N)C(=O)O)C(=O)O (centres undefined) |  | Drug metabolism [5]: Metabolite_Detected
15.75 min |  | COc1ccc(-n2sc(=O)n(Cc3ccccc3)c2=O)cc1 |  | Time [6]: 13.46 min
11.4 min |  | O=c1sn(-c2ccccc2)c(=O)n1Cc1ccccc1 |  | Time [6]: 9.56 min
15.36 min | 2.1 µM | COc1ccc(-n2sc(=O)n(-c3ccc(Cl)cc3)c2=O)cc1 | 98.6% | 
14.8 min | 3 µM | COc1ccc(-n2sc(=O)n(-c3ccc(OC)cc3)c2=O)cc1 | 95% | 
 |  | O=C(S)N(C(=O)Nc1ccccc1)c1ccccc1 |  | Drug metabolism [5]: Metabolite_Detected
13.25 min | 1.6 µM | COc1ccc(-n2sc(=O)n(-c3ccccc3)c2=O)cc1 | 100% | 
13.25 min | 1.5 µM | COc1ccc(-n2sc(=O)n(-c3ccc(C)cc3)c2=O)cc1 | 99% | 
 |  | O=C(Nc1ccccc1)Nc1ccccc1 [DIPHENYLUREA] |  | Drug metabolism [5]: Metabolite_Detected
12.01 min | 1.7 µM | O=c1sn(-c2ccccc2)c(=O)n1-c1ccccc1 | 99.7% | remaining at 5 min, 0.5 mmol [7]: 82%; Drug metabolism [8]: Metabolite_Notdetected; Drug metabolism [9]: Metabolite_Notdetected; remaining at 0.5 h, 0.5 mmol [10]: 15%; Drug metabolism [11]: Metabolite_Detected; inhibition (Thoracic aorta [12]): Active
